Screening results (PubChem BioAssay)
HePTP inh – inhibitors of human HePTP phosphatase | 110,000 compounds, 0.64% hits | AID 521 | P35236 | inhibition, % at 20 µM | recombinant HePTP phosphatase activity, OD absorbance; in the data active means inhibition above about 50%;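 further: plate controls were vehicle for no effect and reference inhibitor for full effect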
PostGolgi ctrl – inhibits growth of the yeast control strain. efflux-deficient yeast background strain, growth absorbance A615, 16 h. inhibition, % at 10 µM. 98,000 compounds, 5% hits. AID 738
Ecoli tolC – E. coli tolC mutant growth inhibition. AID 573. E. coli BW25113 tolC mutant growth, OD615. 65,000 compounds, 2.2% hits. growth inhibition, % at 10 µM (by protocol);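 active means growth inhibition at or above a cutoff equal to the mean over every tested compound plus 3 SD, cut at about 60% in these data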;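 further: growth measured after 20 h incubation at 37 °C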
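Doses: one dose of 10 µM final / Material: E. coli BW25113 ΔtolC::kan, tolC deletion mutant strain / Buffer or medium: LB with kanamycin 50 µg/mL / Evaluation: percent growth inhibition / Detection: optical density read at 615 nm / Incubation: 37 °C, 20 h exposure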
PLAP act – activators of human placental alkaline phosphatase; P05187; purified PLAP enzyme, luminescent substrate read-out; stronger effect = higher value; activation fold at 20 µM; 96,000 compounds, 1.2% hits; in the data active means activation fold above about 2
Target sequence (P05187 whole entry, looked up): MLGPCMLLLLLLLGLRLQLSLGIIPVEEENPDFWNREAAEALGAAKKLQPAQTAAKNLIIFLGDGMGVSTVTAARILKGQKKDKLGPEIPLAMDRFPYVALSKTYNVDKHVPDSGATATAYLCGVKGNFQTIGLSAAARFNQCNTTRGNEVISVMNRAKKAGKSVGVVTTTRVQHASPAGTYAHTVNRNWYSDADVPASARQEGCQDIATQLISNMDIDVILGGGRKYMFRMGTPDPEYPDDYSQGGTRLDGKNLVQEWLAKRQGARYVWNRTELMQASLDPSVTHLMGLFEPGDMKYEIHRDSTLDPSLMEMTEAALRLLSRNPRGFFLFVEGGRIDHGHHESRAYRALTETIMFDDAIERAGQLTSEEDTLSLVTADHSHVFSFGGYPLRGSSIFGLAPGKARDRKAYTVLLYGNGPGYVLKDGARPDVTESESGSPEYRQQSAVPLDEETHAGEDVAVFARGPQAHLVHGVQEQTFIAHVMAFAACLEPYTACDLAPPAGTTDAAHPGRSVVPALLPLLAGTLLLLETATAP
PostGolgi yeast – growth inhibition of a yeast mutant, post-Golgi transport screen; 98,000 compounds, 0.9% hits; inhibition, % at 10 µM; AID 739; post-Golgi transport phenotypic cell assay;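 further: yeast cells grown in 1536-well plates; yeast grown about 18 h at 30C before absorbance read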
Ecoli WT expand – growth inhibitors of E. coli BW25113 wild type; 98,000 compounds, 0.15% hits; growth inhibition, % at 100 µM; OD600 absorbance;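 active means growth inhibition above about 50% at one test dose, limit read from the data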;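 further: growth measured after 20 h incubation at 37 °C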
Numbers without * were called inactive; x = not tested or not shown; ! = not confirmed by another sample. A selection: hits, their analogues and other compounds. The true share with any hit is near 5.4%. Unless noted, no stated cut-off is given here; in the data, active means inhibition above about 30%; inactive means the rest.

SMILES | HePTP inh | PostGolgi ctrl | Ecoli tolC | PLAP act | PostGolgi yeast | Ecoli WT expand
COc1ccc(S(=O)(=O)Nc2ccc(S(=O)(=O)Nc3nc(C)cc(C)n3)cc2)cc1OC | 0 | 32* | -6 | 0.9 | 5 | -13
Cc1ccc(-c2nc3ccccn3c2NC(=O)c2ccccc2)cc1 | -2 | x | x | x | x | x
O=C(N/N=C\c1cc(Cl)cc([N+](=O)[O-])c1O)c1ccc(Br)cc1 | 65* | x | x | x | x | x
C/C(CC1CC2=C(CC1(C)C)C(C)(C)CCC2)=N\NC(N)=S (stereo not given) | x | 80* | x | 0.9 | 104* | -1
COc1ccc(C)cc1NC(=O)CN1CCN(S(=O)(=O)c2ccc(F)cc2)CC1 | 6 | 31* | 0 | 0.9 | 2 | -2
Cc1cc(N2CCN(c3nc4ccccc4s3)CC2)n2ncnc2n1 | 10 | 6 | -9 | 1.4 | 0 | 0
Cc1ccc(-c2nc3ncccc3o2)cc1NC(=O)c1cccc2c(Br)cccc12 | 11 | x | x | x | x | x
CCC(c1nnnn1Cc1cccs1)N1CCN(c2nc3ccccc3s2)CC1 (stereo not given) | -7 | 32* | 19 | 1.2 | 10 | -9
CCc1oc2c(C)c(O)ccc2c(=O)c1-c1ccc2ccccc2n1 | x | 11 | x | 1.1 | -3 | -11
O=C1/C(=C/c2cn(-c3ccccc3)nc2-c2ccco2)SC(=S)N1C1CCS(=O)(=O)C1 (stereo not given) | 66* | x | x | x | x | x
c1ccc2c(c1)ncn2-c1ccc(-c2ccnc(-c3ccncc3)n2)cc1 | x | 72* | x | 0.9 | 98* | -3
O=C(c1cccc(F)c1)c1ccc2c(c1)CCCO2 | 9 | x | x | x | x | x
COc1ccccc1-c1nnc2sc(COc3ccc(Cl)cc3Cl)nn12 | -5 | 41* | 17 | 1 | 12 | 1
Cc1cc(NC(=O)c2cc3nc(C4CC4)cc(C(F)(F)F)n3n2)no1 | 6 | 31* | -18 | 0.9 | 12 | -5
O=C(COc1ccccc1[N+](=O)[O-])NC(c1ccccc1)c1c(O)ccc2ccccc12 (stereo not given) | 9 | x | x | x | x | x
CCOCCCNC(=O)C1CCN(C(=O)N(C)C)CC1 | -11 | -3 | -22 | 1 | 43* | 1
Cc1sc(NC(=O)c2ccco2)nc1-c1ccccc1 | x | 21 | x | 1 | 4 | 8
Cc1ccc(-c2csc(C3C(N)=NC(S)=C(C#N)C34CCCCC4)n2)cc1 (stereo not given) | x | 3 | x | 2.4* | 6 | -11
O=C(/C=C/c1ccco1)Nc1ccc(-c2nc3ccccc3s2)c(O)c1 | 104* | x | x | x | x | x
O=C(O)C1Nc2ccc3ccccc3c2C2C=CCC12 (stereo not given) | 102* | x | x | x | x | x
Cc1cccc(NS(=O)(=O)c2ccc(C3CCCCC3)cc2)n1 | x | 27 | x | 1.5 | -2 | 8
S=C(c1ccccc1)N1CCN(c2cccc(Cl)c2)CC1 | 4 | x | x | x | x | x
O=C(Nc1ccc2c(c1)N(Cc1ccccc1)C(=O)c1ccccc1S2)NC1CC1 | x | 7 | x | 2.1* | -6 | -3
O=C(CN1CCC(n2nnc3cc(F)ccc32)CC1)NC1CC1 | 2 | 5 | -12 | 1 | -1 | 11
CCCn1c(CNc2ccc(Br)cc2)nc2ccccc21 | 4 | 71* | 100* | x | -4 | -3
SMILES | HePTP inh | PostGolgi ctrl | Ecoli tolC | PLAP act | PostGolgi yeast | Ecoli WT expand
CCOC(=O)c1c(-c2ccc(C)o2)csc1NC(=O)CSc1ncn[nH]1 | x | 34* | x | 2.2* | 1 | 3
O=C(Nc1ccccc1)c1ccc(N2CCN(c3ccccn3)CC2)c(S(=O)(=O)N2CCOCC2)c1 | x | 2 | x | 2.1* | 10 | -5
COCc1ccc(C(=O)Nc2ccccc2C(=O)O)o1 | 1 | x | x | x | x | x
CC(/C=C/c1ccccc1)=N\N=C1\NC(=O)C(Cc2ccccc2)S1 (stereo not given) | 104* | x | x | x | x | x
Cc1cc(C)c(-n2c(O)c(/C=C3\C=Nc4ccccc43)c(=O)[nH]c2=O)c(C)c1 | -7 | x | x | x | x | x
O=C(CCCSc1nc2ccccc2[nH]1)N1CCN(c2ccccc2)CC1 | 8 | 0 | 37 | 1.7 | -9 | 13
CC(=O)Nc1cccc(NC(=O)c2oc3ccccc3c2C)c1 | 10 | 10 | 67* | 1.6 | 11 | 11
O=C(CCCN1C(=O)c2ccccc2C1=O)Nc1ccccc1C(=O)N1CCCC1 | 1 | x | x | x | x | x
CC1=CC(C)(C)N2C(=O)C3(C(C#N)=C(N)Oc4cc(O)ccc43)c3cccc1c32 (stereo not given) | 0 | 3 | 100* | 1.5 | 0 | 13
Cc1nnc(SCc2cc(=O)[nH]c(Nc3nc(C)c4ccccc4n3)n2)s1 | 5 | x | 5 | x | x | x
CCC(/C=C1\N=C(c2cccc(F)c2)OC1=O)=C\c1ccccc1 | 6 | x | x | x | x | x
COc1ccc(S(=O)(=O)n2nc(-c3ccc(Cl)cc3)cc2N)cc1OC | x | 31* | x | 0.9 | -1 | -6
CCn1cc(C(=O)NN)c(=O)c2cc(F)c(N3CCCCCC3)cc21 | -2 | x | x | x | x | x
CC1CCc2c(sc3nc(-c4ccco4)[nH]c(=O)c23)C1 (stereo not given) | 5 | x | x | x | x | x
CCOCCCNc1nc2c(c(=O)n(C)c(=O)n2C)n1CCCc1ccccc1 | 1 | 33* | 1 | 1.4 | -12 | -1
Cc1ccccc1C(=O)O/N=C/c1c(N2CCOCC2)n(C)c2ccccc12 | x | 40* | x | 0.9 | 54* | 15
CCOC(=O)C1=C(C)N=c2s/c(=C\c3cc([N+](=O)[O-])cc(Br)c3O)c(=O)n2C1c1cccs1 (stereo not given) | 6 | x | x | x | x | x
Cn1c(C(=O)NCCCN2CCOCC2)cc2c(=O)n(C)c3ccccc3c21 | 11 | 8 | 10 | 1.8 | 0 | 0
CC(C)=C1C2CCC1C(C(=O)NC1CCCCC1)C2C(=O)O (stereo not given) | 1 | x | x | x | x | x
O=C(CSc1nc2[nH]ncc2c(=O)n1-c1ccccc1)c1ccc2c(c1)OCCO2 | 0 | -3 | 19 | 2.4* | -4 | -6
CCC(C(=O)Nc1cc(C)nn1-c1nc(C)cc(C)n1)c1ccccc1 (stereo not given) | 0 | 48* | 56 | 1.5 | 17 | 5
O=C1C(=O)N(c2cccc(Cl)c2)C(c2cccc(F)c2)/C1=C(\O)c1ccccc1 (stereo not given) | 1 | x | x | x | x | x
CN(C(=O)CSc1nc(-c2ccccc2)cn1N)C(c1ccccc1)c1ccccc1 | x | 47* | x | 1.6 | -12 | -9
CC1(C)Cc2c(sc3c2c(=N)n(Cc2ccco2)c(=O)n3Cc2ccc(Cl)cc2)CO1 | 14 | 97* | 64* | 1.7 | 6 | -20
COC(=O)CN1C(c2ccccc2)=Nc2ccc(Cl)cc2C1c1ccccc1 (stereo not given) | x | 30* | x | 1.5 | 8 | -13
SMILES | HePTP inh | PostGolgi ctrl | Ecoli tolC | PLAP act | PostGolgi yeast | Ecoli WT expand
O=C(Nc1ccccc1F)c1cc(-c2ccco2)nc2ccccc12 | 24 | x | x | x | x | x
COCCOC(=O)C(C#N)c1nc2ccccc2nc1N1CCCC1 (stereo not given) | 9 | 11 | 31 | 0.9 | -9 | 4
N#Cc1cn(CC(=O)NCc2cccnc2)c2ccccc12 | 5 | 19 | -15 | 0.8 | 0 | 9
Cc1ccc(C)c(N2CCN(C(=O)c3cc4sccc4n3C)CC2)c1 | 11 | 36* | 76* | 1.2 | -2 | -6
O=C(COc1ccc(Cl)cc1Cl)NCCSc1ccc(Cl)cc1 | x | 43* | x | 0.9 | -1 | -7
O=S(=O)(c1ccc(NC2CCCc3ccccc32)nc1)N1CCOCC1 (stereo not given) | 0 | 11 | 6 | 1.4 | -9 | -3
